# What was measured:
# Escherichia coli [1] = test: In vitro relative hydrolysis rate against Escherichia coli IIIa; assay type: functional
# How it was run: (§1)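 Spectrophotometric hydrolysis at 265 nm, substrate exposed to partially purified cell-free β-lactamase preparations; rate expressed as percentage of the cephaloridine rate.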
# Enterobacter cloacae [2] = test: In vitro relative hydrolysis rate against Enterobacter Ia; assay type: functional; how it was run: as §1
# Enterobacter cloacae [3] = test: Antibacterial activity against Enterobacter cloacae 265A; assay type: functional
# Escherichia coli [4] = test: Antibacterial activity against Escherichia coli EC14; assay type: functional; conditions: Escherichia coli; read-out: MIC
# Enterobacter cloacae [5] = test: Antibacterial activity against Enterobacter cloacae EB5; assay type: functional
# Escherichia coli [6] = test: Antibacterial activity against Escherichia coli TEM; assay type: functional
# Klebsiella pneumoniae [7] = test: microbe, parasite or virus in culture; assay type: functional
# Klebsiella pneumoniae [8] = test: Antibacterial activity against Klebsiella pneumoniae X26; assay type: functional; conditions: Klebsiella pneumoniae; read-out: MIC
# Klebsiella pneumoniae [9] = test: In vitro relative hydrolysis rate against Klebsiella IV; assay type: functional; how it was run: as §1
# Pseudomonas aeruginosa [10] = test: In vivo efficacy against Pseudomonas aeruginosa infected mice treated at 1 hr and 5 hr post infection; assay type: functional
# Staphylococcus aureus [11] = test: In vivo efficacy against Staphylococcus aureus infected mice treated at 1 hr and 5 hr post infection; assay type: functional
# Escherichia coli [12] = test: In vivo efficacy against Escherichia coli infected mice treated at 1 hr and 5 hr post infection; assay type: functional
# Escherichia coli [13] = test: In vivo efficacy against Escherichia coli infections in mice; assay type: functional; conditions: Escherichia coli; read-out: MIC
# Pseudomonas aeruginosa [14] = test: In vivo efficacy against Pseudomonas aeruginosa infections in mice; assay type: functional
# Staphylococcus aureus [15] = test: In vivo efficacy against Staphylococcus aureus infections in mice; assay type: functional
# Pseudomonas aeruginosa [16] = test: In vitro relative hydrolysis rate against Pseudomonas Id; assay type: functional; how it was run: as §1
# Pseudomonas aeruginosa [17] = test: Antibacterial activity against Pseudomonas aeruginosa X528; assay type: functional
# Pseudomonas aeruginosa [18] = test: Antibacterial activity against Pseudomonas aeruginosa PS18; assay type: functional
# Staphylococcus aureus [19] = test: Antibacterial activity against penicillin G resistance Staphylococcus aureus; assay type: functional
# Staphylococcus aureus [20] = test: Antibacterial activity against penicillin G susceptible Staphylococcus aureus; assay type: functional
# Streptococcus pneumoniae = test: Antibacterial activity against Streptococcus pneumoniae; assay type: functional
# Serratia marcescens = test: Antibacterial activity against Serratia marcescens SE3; assay type: functional
# Staphylococcus aureus [21] = test: In vitro relative hydrolysis rate against Staphylococcus aureus; assay type: functional; how it was run: as §1
# Streptococcus pyogenes = test: Antibacterial activity against Streptococcus pyogenes; assay type: functional
# Enterococcus faecium = test: Antibacterial activity against Enterococcus faecium; assay type: functional; conditions: Enterococcus faecium; read-out: MIC
# [22] = Terminal half life in dogs at the dose of 60 mg/kg.; assay type: ADME, organism-based, Canis lupus familiaris; set-up: dose 60 mg/kg; conditions: dog, in vivo
# How it was run: (§2)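 Overnight-fasted female mongrel dogs with a Foley bladder catheter; bolus into the cephalic vein. Plasma and urine collected before dosing and over 24 h after. Antibacterial activity measured by microbiological assay.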
# Canis familiaris = test: Percent of dose in dogs urine at the dose of 60 mg/kg.; assay type: functional, Canis lupus familiaris; how it was run: as §2
# Cavia porcellus = species: Cavia porcellus; test: In vitro relative anticholinergic potential in isolated guinea pig trachea; assay type: functional
# How it was run: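 Guinea pig trachea in Krebs' solution at 37.5 °C, 95% O2/5% CO2, pH 7.4, 2 g resting tension. Cumulative carbachol log dose-response curve (3-fold steps) run before and 30 min after adding antagonist at 1 mM. […] Tukey test on log2 dose ratios.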
# [23] = In vitro dose required for anticholinergic activity in isolated guinea pig trachea; assay type: functional
# [24] = Enterobacter cloacae, read-out: MIC
# [25] = Escherichia coli, read-out: MIC
# [26] = Klebsiella pneumoniae, read-out: MIC
# [27] = Pseudomonas aeruginosa, read-out: ED50
# [28] = Staphylococcus aureus, read-out: ED50
# [29] = Escherichia coli, read-out: ED50
# [30] = Pseudomonas aeruginosa, read-out: MIC
# [31] = Staphylococcus aureus, read-out: MIC
# [32] = Streptococcus pneumoniae, read-out: MIC
# [33] = Serratia marcescens, read-out: MIC
# [34] = Streptococcus pyogenes, read-out: MIC
SMILES,Hydrolysis rate (Escherichia coli [1]),Hydrolysis rate (Enterobacter cloacae [2]),MIC (Escherichia coli [4]),MIC (Klebsiella pneumoniae [8]),Hydrolysis rate (Klebsiella pneumoniae [9]),MIC (Escherichia coli [13]),Hydrolysis rate (Pseudomonas aeruginosa [16]),Hydrolysis rate (Staphylococcus aureus [21]),MIC (Enterococcus faecium),MIC (Enterobacter cloacae [3]; [24]),MIC (Enterobacter cloacae [5]; [24]),MIC (Escherichia coli [6]; [25]),MIC (Klebsiella pneumoniae [7]; [26]),MIC (Pseudomonas aeruginosa [17]; [30]),MIC (Pseudomonas aeruginosa [18]; [30]),MIC (Staphylococcus aureus [19]; [31]),MIC (Staphylococcus aureus [20]; [31]),MIC (Streptococcus pneumoniae; [32]),MIC (Serratia marcescens; [33]),MIC (Streptococcus pyogenes; [34]),also measured
CO/N=C(\C(=O)N[C@@H]1C(=O)N2C(C(=O)[O-])=C(C[n+]3ccc(CC(=O)NO)cc3)CS[C@H]12)c1csc(N)n1 (stereo in doubt; 9),0.1,0.2,0.03 µg/mL,0.03 µg/mL,1.2,0.03 µg/mL,0.1,6.9,128 µg/mL,,,,,,,,,,,,MIC (Enterobacter cloacae [3]): 32 µg/mL; MIC (Enterobacter cloacae [5]): 0.25 µg/mL; MIC (Escherichia coli [6]): 0.03 µg/mL; MIC (Klebsiella pneumoniae [7]): 4 µg/mL; ED50 (Pseudomonas aeruginosa [10]): 39 mg/kg; ED50 (Staphylococcus aureus [11]): 1 mg/kg; ED50 (Escherichia coli [12]): <0.3 mg/kg; MIC (Pseudomonas aeruginosa [14]): 16 µg/mL; MIC (Staphylococcus aureus [15]): 1 µg/mL; MIC (Pseudomonas aeruginosa [17]): 8 µg/mL; MIC (Pseudomonas aeruginosa [18]): 4 µg/mL; MIC (Staphylococcus aureus [19]): 4 µg/mL; MIC (Staphylococcus aureus [20]): 2 µg/mL; MIC (Streptococcus pneumoniae): 0.03 µg/mL; MIC (Serratia marcescens): 0.125 µg/mL; MIC (Streptococcus pyogenes): 0.03 µg/mL
CO/N=C(\C(=O)N[C@@H]1C(=O)N2C(C(=O)[O-])=C(C[n+]3ccc4ccccc4c3)CS[C@H]12)c1csc(N)n1,0.2,0.3,0.015 µg/mL,0.015 µg/mL,2.8,0.015 µg/mL,0.1,9.3,128 µg/mL,8 µg/mL,0.06 µg/mL,0.03 µg/mL,2 µg/mL,2 µg/mL,4 µg/mL,1 µg/mL,1 µg/mL,0.015 µg/mL,0.06 µg/mL,< 0.008 µg/mL,ED50 (Pseudomonas aeruginosa [10]; [27]): 9 mg/kg; ED50 (Staphylococcus aureus [11]; [28]): 0.4 mg/kg; ED50 (Escherichia coli [12]; [29]): 0.04 mg/kg; MIC (Pseudomonas aeruginosa [14]; [30]): 8 µg/mL; MIC (Staphylococcus aureus [15]; [31]): 1 µg/mL
CO/N=C(\C(=O)N[C@@H]1C(=O)N2C(C(=O)[O-])=C(C[n+]3cccc4sccc43)CS[C@H]12)c1csc(N)n1,0.2,0.2,0.06 µg/mL,0.03 µg/mL,0.7,0.03 µg/mL,0.2,6.2,128 µg/mL,4 µg/mL,0.25 µg/mL,0.06 µg/mL,1 µg/mL,2 µg/mL,4 µg/mL,4 µg/mL,0.5 µg/mL,0.03 µg/mL,0.125 µg/mL,0.015 µg/mL,ED50 (Pseudomonas aeruginosa [10]; [27]): 9.3 mg/kg; ED50 (Staphylococcus aureus [11]; [28]): 0.6 mg/kg; ED50 (Escherichia coli [12]; [29]): 0.04 mg/kg; MIC (Pseudomonas aeruginosa [14]; [30]): 2 µg/mL; MIC (Staphylococcus aureus [15]; [31]): 1 µg/mL
CO/N=C(\C(=O)N[C@@H]1C(=O)N2C(C(=O)[O-])=C(C[n+]3cccc4c(N)cccc43)CS[C@H]12)c1csc(N)n1,0.7,1.1,0.015 µg/mL,0.015 µg/mL,6.8,0.03 µg/mL,0.6,0.2,128 µg/mL,8 µg/mL,0.06 µg/mL,0.015 µg/mL,2 µg/mL,2 µg/mL,2 µg/mL,2 µg/mL,1 µg/mL,0.015 µg/mL,0.06 µg/mL,< 0.008 µg/mL,ED50 (Pseudomonas aeruginosa [10]; [27]): 6 mg/kg; ED50 (Staphylococcus aureus [11]; [28]): 0.2 mg/kg; ED50 (Escherichia coli [12]; [29]): < 0.03 mg/kg; MIC (Pseudomonas aeruginosa [14]; [30]): 2 µg/mL; MIC (Staphylococcus aureus [15]; [31]): 0.5 µg/mL
CO/N=C(\C(=O)N[C@@H]1C(=O)N2C(C(=O)[O-])=C(C[n+]3ccc4sc(C(=O)O)cc4c3)CS[C@H]12)c1csc(N)n1,,,< 0.008 µg/mL,< 0.008 µg/mL,,,,,> 128 µg/mL,32 µg/mL,0.06 µg/mL,0.03 µg/mL,4 µg/mL,2 µg/mL,8 µg/mL,16 µg/mL,2 µg/mL,< 0.008 µg/mL,0.06 µg/mL,< 0.008 µg/mL,half-life [22]: 1.5 h; Percent of dose recovered in urine (Canis familiaris): 98%; RAP (Cavia porcellus): 2; Dose ratio [23]: 1.52
CO/N=C(\C(=O)N[C@@H]1C(=O)N2C(C(=O)[O-])=C(C[n+]3ccc4occc4c3)CS[C@H]12)c1csc(N)n1,,,0.015 µg/mL,0.015 µg/mL,,0.015 µg/mL,,,> 128 µg/mL,4 µg/mL,0.06 µg/mL,0.03 µg/mL,4 µg/mL,1 µg/mL,2 µg/mL,4 µg/mL,0.5 µg/mL,< 0.008 µg/mL,0.03 µg/mL,< 0.008 µg/mL,half-life [22]: 1.33 h; Percent of dose recovered in urine (Canis familiaris): 94%; ED50 (Pseudomonas aeruginosa [10]; [27]): 18 mg/kg; ED50 (Staphylococcus aureus [11]; [28]): < 0.6 mg/kg; ED50 (Escherichia coli [12]; [29]): < 0.6 mg/kg; MIC (Pseudomonas aeruginosa [14]; [30]): 4 µg/mL; MIC (Staphylococcus aureus [15]; [31]): 1 µg/mL

# Source: ChEMBL document CHEMBL1124865, “Synthesis and biological evaluation of a series of parenteral 3'-quaternary ammonium cephalosporins” (J Med Chem, 1990)
